An excerpt weighted towards active compounds, which were near 2.5% of everything screened.
SENP1 FRET inh = SENP1 (human) catalytic domain inhibition | Q9P0U3 | recombinant SENP1 catalytic domain, CyPet-SUMO1-YPet FRET cleavage | inhibition, % at 10 µM | actives 0.21% (n = 360,000) | AID 624204;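 active means inhibition at least 30% at 10 µM, raw YFP signal under a set limit, fluorescence ratio 0.5 to 1.5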
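Material: hSENP1 catalytic domain, recombinant; medium: Tris pH 8 with BME, BSA, NP40 and catalase; compound: single concentration of 10 µM compound, 0.5% DMSO final; technique: FRET read of cyan and yellow fluorescence; timing: 50 min enzyme reaction, room temperature, light-protected; reagent: SFCypet-SUMO1-SFYpet substrate at 25 nM; control set: no-enzyme low, enzyme-DMSO high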
SENP8 block-1 = blocks human SENP8 cleavage of Nedd8 substrate; inhibition, % at 20 µM; AID 602440; Q96LD8; recombinant SENP8, Nedd8 substrate fluorescence; actives 0.64% (n = 360,000); in the data active means inhibition mostly above about 40%, no sharp cut-off; inactive means mostly below about 27%
SENP6 block = inhibitors of human SENP6 protease; Q9GZR1; Recombinant SENP6 catalytic domain, aminoluciferin luminescence; inhibition, % at 10 µM; actives 1.8% (n = 330,000);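 active means inhibition above about 50% at the single tested dose, limit read from the data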
Target sequence (Q9GZR1 628-1112 limits assumed): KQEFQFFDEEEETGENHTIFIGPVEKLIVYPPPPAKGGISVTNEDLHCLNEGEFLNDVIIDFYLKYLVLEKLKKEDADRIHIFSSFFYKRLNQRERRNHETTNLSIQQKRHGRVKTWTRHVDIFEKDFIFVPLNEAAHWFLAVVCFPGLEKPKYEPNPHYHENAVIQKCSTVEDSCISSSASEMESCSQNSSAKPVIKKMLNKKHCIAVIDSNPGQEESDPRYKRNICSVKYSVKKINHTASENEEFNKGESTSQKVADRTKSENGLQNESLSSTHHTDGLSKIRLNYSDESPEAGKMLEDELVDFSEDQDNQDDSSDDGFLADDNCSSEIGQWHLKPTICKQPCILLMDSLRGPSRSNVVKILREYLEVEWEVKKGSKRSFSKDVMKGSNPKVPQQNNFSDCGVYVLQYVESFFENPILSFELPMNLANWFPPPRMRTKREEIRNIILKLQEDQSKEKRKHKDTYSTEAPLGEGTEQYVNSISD
SENP8 block-2 = SENP8 protease inhibition | Q96LD8 | actives 1.2% (n = 330,000) | purified SENP8, Z-RLRGG-aminoluciferin cleavage, luminescence | AID 2540 | inhibition, % at 10 µM; in the data active means inhibition above about 50%
SENP7 inh = blocks the human protease SENP7; inhibition, % at 5 µM; AID 434973; Q9BQF6; actives 1.5% (n = 330,000); recombinant SENP7, Z-RLRGG-aminoluciferin luminescence, 40 min;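 active means inhibition above about 50% at the single test dose, limit read from the data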
SENP8 conf = confirmation of human SENP8 protease inhibitors | shares compounds with SENP8 block-1 | purified SENP8, Nedd8-AMC/pro-Nedd8 cleavage fluorescence, 30 min | inhibition, % at 25 µM | actives 15% (n = 1,400); in the data active means inhibition mostly above about 39%, no sharp cut-off; inactive means mostly below about 34%
Numbers stand for hits; 0 = inactive; - = no result shown.

SMILES | SENP1 FRET inh | SENP8 block-1 | SENP6 block | SENP8 block-2 | SENP7 inh | SENP8 conf
COc1ccc(S(=O)(=O)N(CC(=O)NCc2cccnc2)c2ccc(C)cc2)cc1OC | 0 | 0 | 0 | 0 | 0 | -
Cc1ccc(CSCC(=O)NCc2cccs2)cc1 | 0 | 0 | 0 | 0 | 0 | -
CC(C)C[C@H](NC(=O)N1CC(=O)Nc2ccccc21)C(=O)N[C@H](Cc1c[nH]c2ccccc12)C(=O)O | 0 | 51 | 0 | 0 | 0 | 0
Cc1ccc(C)c(NC(=O)c2ccc(S(=O)(=O)N(C)CC3CCCO3)cc2)c1 (centres undefined) | 0 | 0 | 0 | 0 | 0 | -
COc1cccc(N=Nc2c(=O)[nH]n3c(C)cc(C)nc23)c1 | 0 | 0 | 0 | 0 | 0 | -
COc1ccc(/C=N/N2C(C)CCCC2C)cc1O (centres undefined) | 0 | 0 | 0 | 0 | 0 | -
COc1ccccc1/C=C1\CCC(C2CCCC2)C1=O (centres undefined) | 0 | 0 | 0 | 0 | 0 | -
COc1ccc(CSc2nnnn2C)cc1[N+](=O)[O-] | 0 | 48 | 0 | 0 | 0 | 0
CS/C(=N\S(=O)(=O)c1cccs1)NC(=O)CSc1nc2ccccc2s1 | 0 | 0 | 0 | 0 | 0 | -
Cn1cnnc1Sc1cc(N2CCN(S(=O)(=O)c3ccc(Cl)c(Cl)c3)CC2)ccc1[N+](=O)[O-] | 0 | 62 | 0 | 0 | 0 | 0
CC(Oc1ccc(F)cc1)C(=O)Nc1ccccc1C(=O)N1CCCCC1 (centres undefined) | 0 | 0 | 0 | 0 | 0 | -
CCc1ccc(NC(=O)CN2CCc3ccccc3C2)cc1 | 0 | 69.8 | 0 | 0 | 0 | 0
Cc1ccccc1NC(=O)c1c(C)cc(=O)oc1C | 0 | 0 | 0 | 0 | 0 | -
COC(=O)c1ccc(/C=N/Nc2nc(-c3ccccc3)cs2)cc1 | 0 | 0 | 0 | 0 | 0 | -
Nc1nnnn1/N=C/c1ccc(Br)cc1 | 0 | 0 | 0 | 0 | 0 | -
CC(Oc1ccc(-n2cnnn2)cc1)C(=O)O (centres undefined) | 0 | 0 | 0 | 0 | 0 | -
O=C(CC(=O)NCc1ccccc1)NCc1ccccc1 | 0 | 0 | 0 | 0 | 0 | -
CSc1ncc(C(=O)Nc2ccc(C(C)=O)cc2)c(C)n1 | 0 | 0 | 0 | 0 | 0 | -
CC(=O)c1cccc(N=Cc2c(O)c3ccccc3oc2=O)c1 | 0 | 0 | 0 | 0 | 0 | -
C/C(=C\C(=O)c1cccnc1)Nc1ccc(O)cc1 | 0 | 84 | 0 | 0 | 0 | 0
O=C1CCC(=O)c2ccc3c4c(ccc1c24)CC3 | 0 | 0 | - | - | - | -
COc1ccc(S(=O)(=O)N2CCOCC2)cc1NC(=O)COC(=O)C1=COCCO1 | 0 | 41.4 | 0 | 0 | 0 | 0
CCCCOCCCNC(=O)C[C@@H]1C[C@@]2(C(=O)OC)CCCCC=C2N(CCc2ccc(OC)c(OC)c2)C1=O | 0 | 0 | - | - | - | -
CCn1cc(/C=C(\NC(=O)c2ccccc2F)C(=O)NCCCn2ccnc2)c2ccccc21 | 0 | 0 | 0 | 0 | 0 | -
CCOC(=O)c1ccc(NC(=O)CCN2C(=O)C3CC=CCC3C2=O)cc1 (centres undefined) | 0 | 34.3 | 0 | 0 | 0 | 0
SMILES | SENP1 FRET inh | SENP8 block-1 | SENP6 block | SENP8 block-2 | SENP7 inh | SENP8 conf
Nc1cccc2nsnc12 | 0 | 48 | 0 | 0 | 0 | 0
COc1ccc(CN(C)S(=O)(=O)c2ccc3c(c2)OCCO3)cc1 | 0 | 0 | 0 | 0 | 0 | -
CCCn1c2ccc(F)cc2c2nnc(NN)nc21 | 0 | 70 | 0 | 0 | 0 | 0
O=c1c2ccccc2c(C=NCCc2ccccc2)c(O)n1Cc1ccccc1 | 0 | 46.6 | 0 | 0 | 0 | 50.6
O=C1Cc2ccccc2C(=O)N1c1ccc(F)cc1Cl | 0 | 72 | 0 | 0 | 0 | 50
COc1cccc(-n2c(=O)c3cc(OC)c(OC)cc3n(CC(=O)Nc3cc(C)[nH]n3)c2=O)c1 | 0 | 0 | 0 | 0 | 0 | -
COc1ccc(NC(=O)c2ccc(NC(=O)CN(C)CC(=O)Nc3c(C)cccc3C)cc2)cc1 | 0 | 0 | 0 | 0 | 0 | -
O=C(OCc1ccccc1)c1ccc2c(c1)-c1ccccc1C2=O | 0 | 0 | 0 | 0 | 0 | -
O=C(/C=C/c1cccs1)c1ccc([N+](=O)[O-])cc1 | 0 | 50 | 0 | 0 | 0 | 0
O=[N+]([O-])c1cc(C(F)(F)F)cc([N+](=O)[O-])c1NN=C1CCCCC1 | 0 | 42 | 0 | 0 | 0 | 0
C[C@@H]1CN([C@H](C)CO)C(=O)c2c(c3ccccc3n2C)-c2ccccc2CO[C@H]1CN(C)S(=O)(=O)c1cn(C)cn1 | 0 | 0 | - | - | - | -

From PubChem BioAssay
